Measurements reported in ChEMBL document CHEMBL1127532, “Presynaptic cholinergic modulators as potent cognition enhancers and analgesic drugs. 1. Tropic and 2-phenylpropionic acid esters” (J Med Chem, 1994).
Active and inactive are the calls of the source.

Key:
[1] = target: Muscarinic acetylcholine receptor (Mus musculus) (UniProt Q920H4+Q9ERZ4+P12657+P32211+Q9ERZ3); experiment: Analgesic activity after subcutaneous administration in male albino Swiss-Webster mice with the hotplate test; format: functional, organism-based
Summary of the method: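 Mouse hot-plate test, plate held at 52.5 ± 0.1 °C with a 45 s cutoff. Drug given subcutaneously, 8 to 20 mice per test. Potency expressed as ED50.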

Mus musculus [2] = species: Mus musculus; experiment: Analgesic activity as percentage analgesic efficacy on male albino swiss-webster mice with the hotplate test; format: functional; design: concentration or dose not given beside the values
Summary of the method: (§1)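 Hot-plate test at 52.5 ± 0.1 °C, 45 s cutoff, compound dosed at its maximal nontoxic dose (the highest dose giving no visible behavioural change to blinded observers). Efficacy = (maximum reaction time − pretest time) / the same difference for morphine-HCl 8 mg/kg sc × 100.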

Mus musculus [3] = species: Mus musculus; experiment: Analgesic activity as percentage analgesic efficacy on male albino Swiss-Webster mice with the hotplate test; Inactive; format: functional; summary of the method: as §1
[4] = target: Muscarinic acetylcholine receptor; experiment: Binding affinity for [3H]QNB in membrane preparations from rat brain tissue
Summary of the method: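 [3H]QNB binding to rat brain membrane preparations. pKi calculated with the LIGAND program, mean of at least three experiments.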

Mus musculus [5] = species: Mus musculus; experiment: The compound was evaluated for the analgesic activity as percentage analgesic efficacy on male albino Swiss-Webster mice with the hotplate test;Inactive; format: functional, organism-based; summary of the method: as §1
Mus musculus [6] = species: Mus musculus; experiment: The compound was evaluated for the analgesic activity as percentage analgesic efficacy on male albino Swiss-Webster mice with the hotplate test; inactive; format: functional, organism-based; summary of the method: as §1

| Compound | ED50 [1] [mg/kg] | Analgesic efficacy (Mus musculus [2]) [%] | Analgesic efficacy (Mus musculus [3]) | also measured |
| --- | --- | --- | --- | --- |
| CC(C(=O)OC1CC2CCC(C1)N2C)c1ccc(Br)cc1 (single isomer, unassigned; (+)) | 17 | 92 |  |  |
| CCN(CC)CC#CCOC(=O)C(C)c1ccc(Br)cc1 (configuration not stated) |  |  | inactive |  |
| CC(C(=O)OC1CC2CCC(C1)N2C)c1ccc(Br)cc1.O=C(O)/C=C\C(=O)O (racemic) |  |  |  | Log Ki [4]: -6.96 |
| CCN(CC)CCOC(=O)C(CO)c1ccc(Cl)cc1 (configuration not stated) |  |  | inactive |  |
| C[C@H](C(=O)OC1CC2CCC(C1)N2C)c1ccccc1 (some centres not stated) | 3.1 | 29 |  |  |
| CC(C(=O)OC1CC2CCC(C1)N2C)c1ccccc1Cl (configuration not stated) | 36 | 83 |  |  |
| CC(C(=O)OC1CC2CCC(C1)N2Cc1ccccc1)c1ccc(Br)cc1 (configuration not stated) | 28 | 34 |  |  |
| CC(C(=O)OC1CC2CCC(C1)N2C)c1cccc(Cl)c1 (configuration not stated) | 37 | 71 |  |  |
| CN(C)CCCOC(=O)C(CO)c1ccccc1.O=C(O)C(Oc1ccccc1)C(Oc1ccccc1)C(=O)O (configuration not stated) |  |  | inactive |  |
| CC(C(=O)OC1CC2CCC(C1)N2C)c1ccccc1 (racemic) | 5 | 35 |  |  |
| CN1C2CCC1CC(OC(=O)C(Cl)c1ccccc1)C2 (configuration not stated) |  |  | inactive |  |
| CC(C)Cc1ccc(C(C)C(=O)OC2CC3CCC(C2)N3C)cc1 (configuration not stated) | 27 | 40 |  |  |
| O=C(OC1CC2CCC(C1)N2)C(CO)c1ccccc1 (configuration not stated) | 5 | 35 |  |  |
| CCC(C(=O)OC1CC2CCC(C1)N2C)c1ccc(Br)cc1 (configuration not stated) | 33 | 81 |  |  |
| CN1C2CCC1CC(OC(=O)C(CO)c1ccc(Cl)cc1)C2 (configuration not stated) | 0.6 | 37 |  |  |
| CC(C(=O)OCCCN(C)C)c1ccc(Br)cc1 (configuration not stated) |  |  | inactive |  |
| CN1[C@@H]2CC[C@H]1C[C@@H](OC(=O)C(CO)c1ccccc1)C2 (mixture of isomers) | 0.7 | 42 |  |  |
| CC(C(=O)OC1CC2CCC(C1)N2C)c1ccccc1Br (configuration not stated) | 30 | 62 |  |  |
| CC(C(=O)OC1CC2CCC(C1)N2C)c1ccc(F)cc1 (configuration not stated) | 31 | 79 |  |  |
| CC(C(=O)OC1CC2CCC(C1)N2C)c1ccc(Cl)c(Cl)c1 (configuration not stated) | 1 | 42 |  |  |
| CC(C(=O)OC1CC2CCC(C1)N2C)c1ccc(Br)cc1 (stereo in doubt; (-)-19) | 16 | 83 |  |  |
| COc1ccc(C(CO)C(=O)OC2CC3CCC(C2)N3C)cc1 (configuration not stated) |  |  | inactive |  |
| CN1[C@@H]2CC[C@H]1C[C@H](OC(=O)[C@H](CO)c1ccccc1)C2 |  |  | inactive |  |

| Compound | ED50 [1] [mg/kg] | Analgesic efficacy (Mus musculus [2]) [%] | Analgesic efficacy (Mus musculus [3]) | also measured |
| --- | --- | --- | --- | --- |
| CN1CCC(OC(=O)C(CO)c2ccc(Cl)cc2)CC1 (configuration not stated) | 5 | 26 |  |  |
| CN1[C@@H]2CC[C@H]1C[C@H](OC(=O)[C@@H](CO)c1ccccc1)C2 | 0.7 | 41 |  |  |
| CCN(CC)CC#CCOC(=O)C(CO)c1ccccc1.O=C(O)C(Oc1ccccc1)C(Oc1ccccc1)C(=O)O (configuration not stated) |  |  | inactive |  |
| COc1ccc(C(C)C(=O)OC2CC3CCC(C2)N3C)cc1 (configuration not stated) | 32 | 97 |  |  |
| CC(C(=O)OC1CC2CCC(C1)N2C)c1ccsc1 (configuration not stated) | 22 | 44 |  |  |
| C[C@@H](C(=O)OC1CC2CCC(C1)N2C)c1ccccc1 (some centres not stated) |  |  |  | Analgesic efficacy (Mus musculus [5]): inactive |
| CCN(CC)CCOC(=O)C(C)c1ccc(Br)cc1 (configuration not stated) |  |  | inactive |  |
| CC(Cc1ccc(Cl)cc1)C(=O)OC1CC2CCC(C1)N2C (configuration not stated) |  |  | inactive |  |
| CN1C2CCC1CC(OC(=O)Cc1ccc(Br)cc1)C2 (configuration not stated) |  |  | inactive |  |
| CC(C(=O)OC1CC2CCC(C1)N2C)c1ccc(Cl)cc1.O=C(O)/C=C\C(=O)O (configuration not stated) | 36 | 83 |  | Log Ki [4]: -7.02 |
| CC(C(=O)OC1CC2CCC(C1)N2C)c1ccc(Br)cc1 (racemic) |  | 101 |  |  |
| CC(C(=O)OC1CC2CCC(C1)N2C)c1ccc(C(F)(F)F)cc1 (configuration not stated) | 31 | 26 |  |  |
| CC(C(=O)OC1CC2CCC(C1)N2C)c1ccc(N(C)C)cc1 (configuration not stated) |  |  | inactive |  |
| CCN1C2CCC1CC(OC(=O)C(C)c1ccc(Br)cc1)C2 (configuration not stated) |  |  |  | Analgesic efficacy (Mus musculus [6]): inactive |
| CC(COC1CC2CCC(C1)N2C)c1ccc(Br)cc1 (configuration not stated) | 32 | 45 |  |  |
| CCN1C2CCC1CC(OC(=O)C(CO)c1ccccc1)C2 (configuration not stated) | 7.3 | 33 |  |  |
| CN1C2CCC1CC(OC(=O)Cc1ccccc1)C2 (configuration not stated) |  |  | inactive |  |
| CC(C(=O)OC1CCN(C)CC1)c1ccc(Br)cc1 (configuration not stated) |  |  | inactive |  |
| CC(C(=O)OC1CC2CCC(C1)N2C)c1ccc(N)cc1 (configuration not stated) | 6 | 41 |  |  |
| CC(C(=O)OC1CC2CCC(C1)N2)c1ccc(Br)cc1 (configuration not stated) |  |  | inactive |  |
| CC(C(=O)OC1CC2CCC(C1)N2C)c1ccc([N+](=O)[O-])cc1 (configuration not stated) | 18 | 38 |  |  |
| CC(C(=O)OC1CC2CCC(C1)N2C)c1cccs1 (configuration not stated) | 5.4 | 21 |  |  |
